# Source: PubChem BioAssay
# Active and inactive are the calls of the source.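 The calls were made as follows, unless noted: active = inhibition at or above 50% at 10 µM; inactive = inhibition below 50%.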
# Assays:
# [1] = inhibitors of TNFa-induced NFkB p65 translocation, primary screen, imaging, HUVEC, MLSMR starter and 10KST1 sets (AID 438;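 active = inhibition above 20% together with a positive visual image hit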;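 also: compound added about 3h40 before a 20 min TNFalpha stimulation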;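 as to inhibition: signal is the nuclear over cytoplasmic p65 intensity ratio per well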); conditions: HUVEC TNFa-induced p65 nuclear translocation; cell count: measured here: nuclei count (cytotoxicity indicator), at 2.08 µM; inhibition: at 2 µM, stronger effect = higher value, 0% TNFa-plus-vehicle, 100% no-TNFa wells
# [2] = reduction of polyQ htt aggregates in cells – imaging, exon1htt(103Q)mCFP cells, high-content imaging, primary screen (AID 483;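 active = visual image review flags a hit and inhibition of aggregation exceeds 20%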;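 also: compound exposure lasted 3 days before fixation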;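 as to nuclei count: percent of the per-plate median nuclei count of sample wells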); conditions: exon1htt(103Q)mCFP cell line, aggregate imaging, at 2 µM; inhibition of aggregation: stronger effect = higher value; nuclei count: measured here: cell count, toxicity
# [3] = endothelial E-selectin expression blockers – imaging, HUVEC, immunofluorescence, MLSMR starter and 10KST1 sets, primary screen (AID 487;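 active = visually confirmed hit in the image check and inhibition above 20%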;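 as to inhibition: signal is fraction of cell area covered by stained E-selectin grains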;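 as to nuclei count: 100% = median nuclei count of all wells on the same plate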); conditions: HUVEC TNFalpha-induced E-selectin immunofluorescence imaging, at 2 µM; inhibition: stronger effect = higher value; nuclei count: measured here: cell number, toxicity
# [4] = target: Voltage-gated potassium channel subunit beta-2 (Rattus norvegicus) (UniProt P62483); assay: inhibitors of rat Kvbeta2 reductase activity – biochemical, NADPH fluorescence, primary screen (AID 622;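 active = fluorescence slope higher than the sample average by over 3 SD, cut at about -0.22 in these data, passing the limit was not always enough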;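 also: slope of raw intensity against log time taken from 70 to 1610 s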); conditions: recombinant KvBeta, 4-cyanobenzaldehyde reduction, at 10 µM, stronger effect = higher value
# Chain of Voltage-gated potassium channel subunit beta-2 (Rattus norvegicus) (P62483 whole entry, looked up): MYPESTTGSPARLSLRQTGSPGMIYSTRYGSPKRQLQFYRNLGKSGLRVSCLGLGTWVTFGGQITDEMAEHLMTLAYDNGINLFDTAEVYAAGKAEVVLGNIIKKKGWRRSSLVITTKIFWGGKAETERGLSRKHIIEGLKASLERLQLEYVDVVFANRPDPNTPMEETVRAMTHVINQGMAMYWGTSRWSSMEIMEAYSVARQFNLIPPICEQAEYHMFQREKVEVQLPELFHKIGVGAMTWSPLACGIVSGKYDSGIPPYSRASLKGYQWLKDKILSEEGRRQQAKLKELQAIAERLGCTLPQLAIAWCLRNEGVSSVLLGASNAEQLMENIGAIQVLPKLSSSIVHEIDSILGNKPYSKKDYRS
# [5] = target: Voltage-gated potassium channel subunit beta-2 (Rattus norvegicus) (UniProt P62483); assay: enhancers of rat Kvbeta2 NADPH turnover – biochemical, NADPH fluorescence, primary screen (AID 623;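 active = NADPH fluorescence slope more negative than the mean of all samples by about 3 SD, 99.7% confidence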;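 also: fluorescence intensity change per second fitted from 20 to 320 s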); conditions: Recombinant KvBeta, NADPH fluorescence decrease slope, 10 min; at 10 µM; stronger effect = lower value
# [6] = target: Muscarinic acetylcholine receptor M4 (Homo sapiens) (UniProt P08173); assay: M4-linked GIRK flux change, two-sided – cell-based, HEK293 M4/GIRK, thallium flux, BTC-AM, M4 allosteric agonist project, primary screen (AID 625;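 active = fluorescence slope after compound addition differing from the mean of all tested samples at 99.7% confidence, mostly higher but some lower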;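 also: thallium influx through GIRK channels coupled to M4 in HEK293 cells with BTC-AM dye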); conditions: at 10 µM, actives lie on both sides
# Chain of Muscarinic acetylcholine receptor M4 (Homo sapiens) (P08173 whole entry, looked up): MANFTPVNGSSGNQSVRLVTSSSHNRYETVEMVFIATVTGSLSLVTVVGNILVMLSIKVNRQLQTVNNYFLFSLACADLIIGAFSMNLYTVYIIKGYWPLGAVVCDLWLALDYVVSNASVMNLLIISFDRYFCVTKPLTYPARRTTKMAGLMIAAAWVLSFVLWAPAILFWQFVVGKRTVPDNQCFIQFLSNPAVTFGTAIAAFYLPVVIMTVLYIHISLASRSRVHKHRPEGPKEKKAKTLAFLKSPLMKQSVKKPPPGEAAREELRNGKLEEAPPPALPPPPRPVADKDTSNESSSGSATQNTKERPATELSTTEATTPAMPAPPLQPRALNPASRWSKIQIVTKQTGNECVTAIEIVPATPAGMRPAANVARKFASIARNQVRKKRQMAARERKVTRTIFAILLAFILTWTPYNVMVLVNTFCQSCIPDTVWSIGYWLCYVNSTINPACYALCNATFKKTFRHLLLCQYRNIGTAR
# How it was run: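 Assay system: HEK293 cells with M4 receptor and GIRK channels / Controls: carbachol and DMSO controls / Schedule: 1 h dye loading, 2 min kinetic read / Technique: kinetic fluorescence with BTC-AM dye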
# [7] = blockers of RIG-like receptor reporter activation – cell-based, Sendai virus stimulus, luciferase, 10K MLSCN set, TLR/RLR signaling modifier project, primary screen (AID 602276); conditions: HEK293 RL24 IRF3 luciferase reporter, at 10 µM, stronger effect = higher value;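 also: firefly luciferase from ISG56 promoter only with Renilla not read in this screen; 0% = Sendai virus plus DMSO and 100% = medium plus DMSO without virus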
# [8] = TLR3 IRF3 reporter activation blockers – cell-based, poly I:C stimulus, luciferase, 10K MLSCN set, primary screen (AID 602277;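 active = inhibition of the reporter signal at or above 50%; inactive = inhibition below 50%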); conditions: HEK293-TLR3 RL24 IRF3 luciferase reporter, at 10 µM, stronger effect = higher value
Structure (SMILES),cell count [1],inhibition [1],inhibition of aggregation [2],nuclei count [2] [%],inhibition [3],nuclei count [3] [%],fluorescence slope [4],NADPH fluorescence slope [5],fluorescence slope [6],inhibition [7],inhibition [8]
CCCCOc1ccc(-c2nnn(CC(=O)Nc3ncc(CC(=O)OCC)s3)n2)cc1,613,36.4% (active),18.6% (inactive),108,-79% (inactive),79.4,-0.4 (inactive),6.8e-06 (inactive),0.00855 (inactive),13.5% (inactive),23.8% (inactive)
Nc1c(C2=NCCO2)nnn1Cc1ccccc1,612,4.2% (inactive),19.4% (inactive),79.3,-130% (inactive),149,-0.597 (inactive),-4.6e-05 (inactive),0.00414 (inactive),19.1% (inactive),19.1% (inactive)
CCOc1ccccc1N1C(=O)CC(Sc2ncccc2C(=O)O)C1=O (stereo not given),890,-0.7% (inactive),-13.3% (inactive),105,-111% (inactive),136,-0.46 (inactive),-8.3e-07 (inactive),0.00417 (inactive),12.2% (inactive),13.4% (inactive)
COCCCNC(=O)CCc1nc(-c2ccccc2Cl)no1,476,8.6% (inactive),-10.1% (inactive),95.7,-130% (inactive),132,-0.556 (inactive),-9.5e-06 (inactive),0.00327 (inactive),17.7% (inactive),23.4% (inactive)
Cc1nn(-c2ccc(F)cc2)c2sc(C(=O)OCC(=O)N3CCC(C)CC3)cc12,359,-4.2% (inactive),-8.8% (inactive),95.7,0.8% (inactive),106,-0.514 (inactive),-3.9e-05 (inactive),0.00495 (inactive),-2.34% (inactive),-1.01% (inactive)
COc1ccccc1CNS(=O)(=O)c1cccc(S(=O)(=O)N2CCOCC2)c1,676,25.1% (inactive),7.8% (inactive),116,19.5% (inactive),117,-0.401 (inactive),2.6e-05 (inactive),0.00588 (inactive),10.7% (inactive),19.2% (inactive)
CCCC(=O)Nc1ccccc1NC(=O)CN(C)S(=O)(=O)c1ccc(C)cc1,182,-6.3% (inactive),-6.6% (inactive),81.6,20.2% (inactive),83.4,-0.56 (inactive),-3e-05 (inactive),0.00633 (inactive),1.42% (inactive),11.1% (inactive)
Cc1nn(-c2ccccc2)c(Cl)c1C1C(C#N)=C(N)OC2=C1C(=O)CC(C)(C)C2 (stereo not given),378,5.6% (inactive),-4.8% (inactive),100,-110% (inactive),113,-0.577 (inactive),-3.7e-05 (inactive),0.00783 (inactive),6.31% (inactive),31.1% (inactive)
CCOc1ccc(OCc2cccc(C(=O)O)c2)cc1,600,3.8% (inactive),-11.5% (inactive),112,-68% (inactive),116,-0.551 (inactive),-2.8e-05 (inactive),0.00598 (inactive),-46.2% (inactive),-87.1% (inactive)
CCn1c(=O)cc(SCC(=O)N2CCN(C3CCCCC3)CC2)c2ccccc21,417,-5.2% (inactive),-6.7% (inactive),131,-69.8% (inactive),108,-0.565 (inactive),1.7e-06 (inactive),0.0055 (inactive),8.4% (inactive),65.5% (active)
Cc1cc2c(cc(C(=O)NCc3cccnc3)n2Cc2ccc(Cl)cc2)o1,672,-16.6% (inactive),-46.1% (inactive),127,-91.9% (inactive),99.8,-0.49 (inactive),-2.7e-06 (inactive),0.00518 (inactive),12.1% (inactive),14.8% (inactive)
COc1cc(NC(=O)c2cc(-n3cnnc3)ccc2Cl)cc(OC)c1,224,-8.1% (inactive),-12.2% (inactive),97.9,-46.1% (inactive),95.5,-0.479 (inactive),-8.2e-05 (inactive),0.00479 (inactive),15.2% (inactive),17.9% (inactive)
CC(C)OP(=O)(c1ccc(N(C)C)cc1)C(O)c1ccccc1F (stereo not given),720,-7.2% (inactive),12.5% (inactive),117,-14.7% (inactive),117,-0.541 (inactive),-5.1e-05 (inactive),0.00489 (inactive),11.8% (inactive),22.5% (inactive)
O=C(Nc1ccc(Cl)cc1)C1CC=CCC1C(=O)OCC(F)(F)C(F)F (stereo not given),628,8.2% (inactive),31.1% (inactive),88,-17.6% (inactive),96.7,-0.319 (inactive),-7e-05 (inactive),0.00812 (inactive),11.2% (inactive),3.19% (inactive)
Cc1ccccc1NC(=O)C1CCN(c2cnccn2)CC1,304,2.2% (inactive),-10.2% (inactive),86.3,-42.9% (inactive),111,-0.543 (inactive),-1.5e-06 (inactive),0.00512 (inactive),5.1% (inactive),15.6% (inactive)
c1ccc(CNC2=NCCC2)nc1,414,-5.7% (inactive),14.2% (inactive),65.8,42.6% (inactive),75.5,-0.586 (inactive),-2.6e-05 (inactive),0.00615 (inactive),1.8% (inactive),10.1% (inactive)
Cc1ccc(-n2ncc3c(N4CCN(c5ccc(F)cc5)CC4)ncnc32)c(C)c1,514,-6.8% (inactive),4.6% (inactive),83.4,32.4% (inactive),92.4,-0.521 (inactive),-0.000115 (inactive),0.00599 (inactive),-19.8% (inactive),-65.4% (inactive)
CSc1nnc2n(CCc3ccccc3)c(=O)c3c4c(sc3n12)CCCC4,295,-21.3% (inactive),-2.1% (inactive),106,-22% (inactive),112,-0.476 (inactive),-2.9e-05 (inactive),0.00521 (inactive),7.14% (inactive),-1.7% (inactive)
N#Cc1c(SCC(=O)N2CCOCC2)nsc1SCC(=O)N1CCOCC1,398,-8.5% (inactive),-6.4% (inactive),99.1,-45% (inactive),117,-0.565 (inactive),-2.7e-05 (inactive),0.0058 (inactive),3.35% (inactive),4.99% (inactive)
CCOc1ccc(C(=O)Cc2ccc3oc(C(=O)O)cc3c2)c(O)c1,580,10.2% (inactive),4.1% (inactive),63.8,-3.3% (inactive),97.5,-0.522 (inactive),-4.9e-05 (inactive),0.00668 (inactive),16.4% (inactive),22.3% (inactive)
CCOC(=O)N1CCN(C(=O)CN(C)S(=O)(=O)c2ccc(OC)c(OC)c2)CC1,464,5.8% (inactive),-12.7% (inactive),118,17.8% (inactive),102,-0.614 (inactive),-3.8e-05 (inactive),0.00404 (inactive),16.2% (inactive),20.5% (inactive)
Cc1onc(-c2c(Cl)cccc2Cl)c1C(=O)NCCCN1CCOCC1,618,3.6% (inactive),13.7% (inactive),100,-48.9% (inactive),84,-0.47 (inactive),-2.9e-05 (inactive),0.00479 (inactive),9.5% (inactive),10.6% (inactive)
COc1ccc(Cn2nnnc2C(c2ccncc2)N2CCOCC2)cc1 (stereo not given),543,0.5% (inactive),-5.2% (inactive),90.8,-90.6% (inactive),119,-0.608 (inactive),-1.7e-05 (inactive),0.00759 (inactive),7.51% (inactive),9.52% (inactive)
CCn1c2ccccc2c2cc(NC(=O)Cc3ccc(S(=O)(=O)N4CCOCC4)s3)ccc21,343,-0.2% (inactive),29.4% (inactive),115,-10.9% (inactive),109,-0.502 (inactive),1e-05 (inactive),0.00333 (inactive),25.9% (inactive),26.4% (inactive)
CCCN(CCC)CCNC(=O)C(NS(=O)(=O)c1ccc2c(c1)CCC(=O)N2)c1ccccc1 (stereo not given),524,0.7% (inactive),-8.1% (inactive),98.1,-17.1% (inactive),112,-0.555 (inactive),-5e-05 (inactive),0.00588 (inactive),8.32% (inactive),24.9% (inactive)
